Bioassay records as filed in PubChem.
T cell modulator – modulates CD8 T cell binding to vesicles | 2C CD8+ T cell-vesicle binding, flow cytometry; active compounds read low | response (vesicle binding), % at 7 µM | 330,000 tested, 0.068% active;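 active means response, share of CD8 T cells binding vesicles, and their 90th percentile fluorescence all below set limits, cut at about 80% in these data, passing the limit was not always enough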;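 further: values below 100% mean blocked vesicle binding to the CD8+ T cells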
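System: murine 2C transgenic CD8+ T lymphocytes; also added: QL9-loaded Drosophila micro-vesicles; times: binding 1.5 h at 37 °C; measured by: flow cytometry, PE anti-B7-1 (FL2) versus Alexa647 anti-CD8 (FL8), PFA-fixed; control set: Peptide-free naked vesicles (low) and QL9 vesicles with 0.7% DMSO vehicle (high)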
NTR1 agonist – activates human neurotensin receptor 1; activation, % at 20 µM; AID 493036; 330,000 tested, 0.17% active; P30989; NTR1-U2OS beta-arrestin-GFP spot imaging, agonist mode;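 active means activation at or above 40% of the spot to cytoplasm intensity ratio, with at least 20 cells analyzed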;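 further: 0% = DMSO without peptide and 100% = 100 nM NTR1 peptide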
Target sequence (P30989 whole entry, looked up): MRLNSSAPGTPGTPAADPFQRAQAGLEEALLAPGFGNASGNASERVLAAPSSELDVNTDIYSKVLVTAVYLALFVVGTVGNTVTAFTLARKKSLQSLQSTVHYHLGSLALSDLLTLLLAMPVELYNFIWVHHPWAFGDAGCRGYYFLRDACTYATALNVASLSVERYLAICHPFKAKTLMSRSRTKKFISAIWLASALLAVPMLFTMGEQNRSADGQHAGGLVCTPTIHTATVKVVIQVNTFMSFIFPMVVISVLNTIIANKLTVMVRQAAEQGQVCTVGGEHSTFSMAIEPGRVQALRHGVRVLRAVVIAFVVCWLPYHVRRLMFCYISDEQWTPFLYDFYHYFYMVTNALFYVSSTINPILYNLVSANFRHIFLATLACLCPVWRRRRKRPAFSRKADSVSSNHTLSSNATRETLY
V-ATPase pH – alters yeast V-ATPase proton transport; AID 504577; S. cerevisiae, pHLuorin cytosolic pH fluorescence; response, % at 10 µM; 350,000 tested, 0.37% active; in the data active means response mostly above about 7.3%, no sharp cut-off; inactive means mostly below about 5.4%; further: actives read high
Arr AP2 block – human beta-arrestin and AP2 interaction inhibition | FITC-arrestin peptide / GST-AP2 beads, flow cytometry; AP2 beta2 appendage carries R879A mutation | inhibition, % at 10 µM | 340,000 tested, 0.31% active | AID 504490;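 active means inhibition above a set limit, near 3 SD of compounds lacking own fluorescence, cut at about 54% in these data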;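 further: plate controls were DMSO wells for no effect and 5 µM unlabelled arrestin peptide for full effect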
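Material – GST-tagged AP2 beta2-adaptin appendage (R879A) on 4 µm glutathione beads · Probe or stimulus – fluorescein-tagged arrestin peptide at 50 nM final · Timing – 12 min plus 1 h, RT · Detection – bead flow cytometry, FITC channel · Read-out basis – inhibition as reduced fluorescein signal on beads, percent · Medium – PBS plus Tween 20 (0.05%) and BSA (0.1%)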
Xi reactivation – X-chromosome reactivation activator; XiGFP mouse fibroblasts, % GFP-positive cells imaging, 3 d; cells co-treated with 5-aza-dC sensitizer; scaled so ellipticine positive control = 100%; activation, % at 7.58 µM; 360,000 tested, 0.055% active;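 active means mean normalized replicate activation at least 10% and every replicate at or above 10%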;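 further: 0% = median of on-plate neutral control wells and 100% = ellipticine 6 µM median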
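Material: SV40-immortalized XiGFP fibroblast cells, line 68-5-11 | Buffer or medium: DMEM containing 5-aza-dC | Dosing: One concentration, pinned | Times: 3 d treatment, 15 min room-temperature fixation | Controls: Ellipticine 6 µM positive control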
MIN6 prolif – induces beta-cell replication in MIN6 cells | 330,000 tested, 0.29% active | proliferation, % at 10 µM | AID 2380 | MIN6 cells proliferation, ATPlite luminescence, 48 h; cells starved in 0.2% serum; 100% = growth in 10% serum;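 active means compounds whose signal lies at least 3.5 SD above the mean of all wells on their plate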;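 further: 0% = DMSO-treated cells in low-serum medium and 100% = 10% serum control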
VATPase regulator – modulates yeast V-ATPase proton transport | AID 602197 | response, % at 10 µM | 980 tested, 2% active | shares compounds with V-ATPase pH | S. cerevisiae pHLuorin cytosolic pH; in the data active means response above about 24%;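 further: plate controls were vehicle wells for no effect and positive control wells for full effect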
Starred values were filed as active, the others as inactive. Only some compounds are listed: those with a hit (about 0.89% of all), similar ones and a draw of the others.

For O=C(CCC(=O)c1ccc(F)cc1)Nc1cc(Cl)cc(Cl)c1 the results were T cell modulator 332, NTR1 agonist 2, V-ATPase pH -1, Arr AP2 block 17, MIN6 prolif 0 and VATPase regulator 1.
COc1cccc(S(=O)(=O)N[C@H]2CC[C@H](CCn3cc(-c4ccccn4)nn3)O[C@H]2CO)c1 was read as Xi reactivation 0.
Cc1noc(C)c1NC(=O)Nc1ccc2c(c1)C(=O)N([C@H](C)CO)C[C@@H](C)[C@H](CN(C)CC1CCCCC1)O2 was read as Xi reactivation -1.
Screening CO[C@@H]1CN(C)C(=O)c2cc(NC(=O)c3ccccc3F)ccc2OC[C@@H](C)N(C(=O)c2ccccc2F)C[C@@H]1C returned Xi reactivation 0.
`CCNC(=O)Nc1ccc2c(c1)C(=O)N(C)[C@H]1CC[C@@H](CC(=O)NCC3CC3)O[C@@H]1CO2` gave Xi reactivation 0.
`Cc1cc2c(c(=O)n1Cc1cccnc1)C(c1ccc(F)cc1)C(C#N)=C(N)O2` (centres undefined) gave T cell modulator 204, NTR1 agonist 1, V-ATPase pH 12*, Arr AP2 block 14, MIN6 prolif 2 and VATPase regulator -4.
`CO/N=C/NC(=O)NOCc1ncc(C(F)(F)F)cc1Cl` gave T cell modulator 347, NTR1 agonist 0, V-ATPase pH 1, Arr AP2 block -5 and MIN6 prolif 2.
Screening O=C1NC(=S)N/C1=C/c1cccc2ccccc12 returned T cell modulator 234, NTR1 agonist 2, V-ATPase pH 9.1*, Arr AP2 block -2, Xi reactivation 0, MIN6 prolif -3 and VATPase regulator -10.
For CCOC(=O)c1c(N)sc(C(=O)N(C)C)c1C the results were T cell modulator 305, NTR1 agonist -1, V-ATPase pH 15*, Arr AP2 block -1, MIN6 prolif -1 and VATPase regulator -1.
`CC1CC(C)(C)NC(=S)N1CC(=O)NCc1ccc(F)cc1` (centres undefined) gave T cell modulator 172, NTR1 agonist 1, V-ATPase pH 8.5*, Arr AP2 block 18, Xi reactivation 0, MIN6 prolif 0 and VATPase regulator 3.
For CN(c1ccccc1)c1nc(N)c([N+](=O)[O-])c(Nc2ccccc2)n1 the results were T cell modulator 668, NTR1 agonist 39, V-ATPase pH -2, Arr AP2 block 31, Xi reactivation 0 and MIN6 prolif -2.
`CC(C)NC(=O)Nc1ccc2c(c1)C(=O)N([C@H](C)CO)C[C@@H](C)[C@H](CN(C)S(=O)(=O)c1cn(C)cn1)O2` gave Xi reactivation 0.
For COc1cc(/C=C/C(=O)NC2CCCCC2)cc(OC)c1OC the results were T cell modulator 194, NTR1 agonist 0, V-ATPase pH 8.8*, Arr AP2 block 8, Xi reactivation 0, MIN6 prolif -4 and VATPase regulator 2.
Screening Cc1ccc(-n2nnnc2SCC(=O)NC2CCS(=O)(=O)C2)c(C)c1 (centres undefined) returned NTR1 agonist 0, V-ATPase pH -2, Arr AP2 block 17, Xi reactivation 0 and MIN6 prolif -1.
O=C(c1ccco1)N1CCN(c2ncnc3c2nnn3Cc2ccccc2Cl)CC1 was read as T cell modulator 206, NTR1 agonist 1, V-ATPase pH 10*, Arr AP2 block 7, MIN6 prolif 0 and VATPase regulator 0.
`O=C(NCCC1=CCCCC1)C1CCCN(S(=O)(=O)c2cccnc2)C1` (centres undefined) gave T cell modulator 166, NTR1 agonist 8, V-ATPase pH -2, Arr AP2 block 7, Xi reactivation 0 and MIN6 prolif -1.
`CCCCn1c(N)c(N(CC)C(=O)c2cccc(OCc3ccccc3)c2)c(=O)[nH]c1=O` gave T cell modulator 289, NTR1 agonist -1, V-ATPase pH 11*, Arr AP2 block -2, Xi reactivation 0, MIN6 prolif -3 and VATPase regulator 0.
For COc1ccc(-n2sc3c(c2=S)-c2cc(OC)ccc2NC3(C)C)cc1 the results were T cell modulator 220, NTR1 agonist 14, V-ATPase pH 0, Arr AP2 block -2 and MIN6 prolif -3.
`C[C@@H]1CN([C@H](C)CO)C(=O)c2cc(N(C)C)ccc2O[C@@H](C)CCCCO[C@H]1CN(C)Cc1ccc(C(=O)Nc2ccccc2N)cc1` gave Xi reactivation 0.
Screening O=C(CCSc1ccc(Cl)cc1)NC1CCCCC1 returned T cell modulator 292, NTR1 agonist 3, V-ATPase pH 13*, Arr AP2 block 35, MIN6 prolif 1 and VATPase regulator -1.
COCOCCn1cc(CN2CCS(=O)(=O)N(Cc3ccc(-c4ccc(OC)nc4)cc3)C(C)C2=O)nn1 (centres undefined) was read as V-ATPase pH 7.8*, Xi reactivation 0 and VATPase regulator -2.
Screening C[C@@H]1CCCCO[C@H](CN(C)Cc2ccc3c(c2)OCO3)[C@H](C)CN([C@@H](C)CO)C(=O)c2cc(NC(=O)Nc3ccccc3)ccc2O1 returned Xi reactivation 0.
`O=C(NCCC1=CCCCC1)c1cc2ccccc2oc1=O` gave T cell modulator 795, NTR1 agonist 2, V-ATPase pH 10*, Arr AP2 block 31, Xi reactivation 0, MIN6 prolif -3 and VATPase regulator 3.
`CCS(=O)(=O)N1CC2(CN(Cc3cccnc3)[C@H](CO)c3c2c2ccc(OC)cc2n3C)C1` gave Xi reactivation 0.
CCc1nn(C(C)C(=O)N(C)Cc2ccccc2)c(=O)c2cc3occc3n12 (centres undefined) was read as T cell modulator 76, NTR1 agonist 0, V-ATPase pH 12*, Arr AP2 block -2, Xi reactivation 0, MIN6 prolif -3 and VATPase regulator -1.
Cc1cccc2c1CCCC2=O was read as V-ATPase pH 12*, Arr AP2 block 23, Xi reactivation 0 and VATPase regulator -4.
